Screens: PubChem, several laboratories
T cell HTS = modulators of CD8 T cell-vesicle binding, primary screen, mouse 2C CD8+ T cells, flow cytometry; 2C CD8+ T cell-vesicle binding; active compounds read low; response (vesicle binding), % at 7 µM; hit rate 0.068% among 330,000;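 active means response, share of CD8 T cells binding vesicles, and their 90th percentile fluorescence all below set limits, cut at about 80% in these data, passing the limit was not always enough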;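 further: values below 100% mean blocked vesicle binding to the CD8+ T cells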
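Assay system: 2C TCR transgenic mouse naive CD8+ T cells, MACS-purified | Read-out: CD8+ gate FL2 mean fluorescence as % of same-row positive control | Signal: High-throughput flow cytometry with anti-B7-1 and anti-CD8 staining | Timing: Binding step 1.5 h, 37 °C, antibody labelling 20 min, ice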
CHT PAM = CHT positive allosteric modulators, primary screen, cell-based, membrane potential dye, choline EC20; High affinity choline transporter 1 (Homo sapiens), Q9GZV3; CHT-expressing cells; active compounds read high; LV-AA mutant CHT in HEK293 cells; B-score at 10 µM; hit rate 0.49% among 310,000; AID 488977, 2010;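 active means initial fluorescence not abnormally high and integrated response B-score, plate-corrected, over 3 SD above library mean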
Target sequence (Q9GZV3 whole entry, looked up): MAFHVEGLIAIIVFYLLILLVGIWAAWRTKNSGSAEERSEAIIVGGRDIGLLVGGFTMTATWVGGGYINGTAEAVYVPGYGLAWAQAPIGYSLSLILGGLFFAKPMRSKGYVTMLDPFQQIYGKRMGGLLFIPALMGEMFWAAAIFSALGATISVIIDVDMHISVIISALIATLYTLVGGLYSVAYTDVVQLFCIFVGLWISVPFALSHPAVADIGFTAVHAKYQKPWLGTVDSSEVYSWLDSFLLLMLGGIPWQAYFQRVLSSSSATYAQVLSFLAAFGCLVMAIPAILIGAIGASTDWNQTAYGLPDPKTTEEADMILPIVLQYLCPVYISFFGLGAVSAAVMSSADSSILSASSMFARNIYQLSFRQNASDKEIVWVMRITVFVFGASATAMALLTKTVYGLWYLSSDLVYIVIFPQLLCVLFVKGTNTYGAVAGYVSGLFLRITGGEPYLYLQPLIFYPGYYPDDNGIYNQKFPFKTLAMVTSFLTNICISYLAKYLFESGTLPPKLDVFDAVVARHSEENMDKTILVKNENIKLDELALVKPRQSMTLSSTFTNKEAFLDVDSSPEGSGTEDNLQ
Pemphigus Ab inh = inhibitors of pemphigus antibody binding to DSG3, primary screen, biochemical, bead-based, flow cytometry, scFv-GFP. binding (percent of control), % at 10 µM. Desmoglein-3 (Homo sapiens), P32926. hit rate 0.48% among 310,000. DSG3-coupled beads, scFv-anti-DSG3-GFP binding; active compounds read low. AID 588358, 2011;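 active means binding more than 3 SD below its plate's average and above zero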;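 further: hits lower antibody fragment binding to DSG3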
CHT block = inhibitors of human choline transporter CHT. High affinity choline transporter 1 (Homo sapiens), Q9GZV3. CHT-expressing cells, membrane potential dye, choline response; active compounds read low. B-score at 10 µM. hit rate 0.86% among 310,000. AID 488975, 2010;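 active means B-score over 3 SD under the library average, and starting fluorescence ratio not unusually high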;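 further: choline stimulus applied at its EC90 after an EC20 pre-addition; B-score computed on integrated fluorescence ratio after choline addition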
p-CIP stab down = p/CIP-EGFP fusion destabilizers, primary screen, fluorescence, F442A cells. decrease of EGFP signal, % at 10 µM. 16 h. hit rate 0.01% among 290,000. Q05BA5;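 active means EGFP signal decrease of at least 30% at 10 µM or well 3 SD below plate mean, unless failing retest; inactive means the rest, including hits failing retest or dose response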
GPR7 antag = GPR7 receptor antagonists, primary screen, cell-based, fluorescence, single concentration. Neuropeptides B/W receptor type 1 (Homo sapiens), P48145. AID 1861, 2009. hit rate 1.1% among 290,000. inhibition, % at 4.4 µM. GPR7-expressing cells, fluorescence antagonist assay; in the data active means inhibition above about 16%, passing the limit was not always enough;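 further: cells stimulated with the agonist NPW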
CHT block conf = CHT inhibitors, confirmation, cell-based, membrane potential dye, duplicate. AID 493221, 2011. hit rate 70% among 2,400. shares compounds with CHT block. CHT-expressing cells, choline membrane potential dye; LV-to-AA substituted CHT, HEK293 cells. CHT activity remaining % of control (active compounds read low), % at 10 µM;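 active means choline transporter activity left, mean of duplicates at 10 µM, below buffer-only control mean minus 3 SD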;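 further: depolarization triggered by choline at its EC90 following an EC20 pre-addition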
HEK293 MPD ctr = membrane potential effects in parental HEK293, counter-screen for CHT inhibitor project, cell-based, membrane potential dye. AID 493222, 2011. membrane potential ratio readout (active if shifted either direction beyond buffer ±3SD; no single direction) at 10 µM. choline response; active = decrease or increase beyond buffer ±3SD. hit rate 4% among 2,400. shares compounds with CHT block;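 further: parental cells lack the transporter so any hit is non-specific; ratio is peak minus trough fluorescence over baseline after EC90 choline challenge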
Numbers stand for hits. An excerpt weighted towards active compounds, which were near 2.3% of everything screened.

`CCN(C(=O)COC(=O)/C=C/c1ccc(C)o1)c1c(N)n(Cc2ccccc2)c(=O)[nH]c1=O` gave Pemphigus Ab inh inactive.
O=C1Nc2cc(C(=O)NCCCN3CCCC3)ccc2S/C1=C\c1ccccc1 was read as T cell HTS inactive, CHT PAM inactive, Pemphigus Ab inh inactive, CHT block -11, p-CIP stab down inactive, GPR7 antag inactive, CHT block conf 24% and HEK293 MPD ctr inactive.
Screening O=C(CN1C(=O)C2CC=CCC2C1=O)Nc1nc(-c2ccc(F)c(F)c2)cs1 (centres undefined) returned T cell HTS inactive and Pemphigus Ab inh inactive.
CCCCCC(=O)N1C[C@H](O)[C@@H](n2cc(COC(=O)c3ccccc3)nn2)C[C@@H]1c1ccc(OC)cc1 was read as Pemphigus Ab inh inactive.
For CC(=O)NCC(=O)N(Cc1ccco1)C1(C(=O)NC2CCCCC2)CCCCC1 the results were T cell HTS inactive, CHT PAM inactive, Pemphigus Ab inh inactive, CHT block -5.6, p-CIP stab down inactive, GPR7 antag inactive, CHT block conf inactive and HEK293 MPD ctr inactive.
C#CC[N+]1(CC#Cc2ccccc2)CCCCC1 was read as T cell HTS inactive, CHT PAM inactive, Pemphigus Ab inh inactive, CHT block -9.6, p-CIP stab down inactive, GPR7 antag inactive, CHT block conf inactive and HEK293 MPD ctr inactive.
COCCn1c(SCC(=O)Nc2ccccc2C(F)(F)F)nc2ccccc2c1=O was read as T cell HTS inactive, CHT PAM inactive, Pemphigus Ab inh inactive, CHT block -5.3, p-CIP stab down inactive, GPR7 antag inactive, CHT block conf inactive and HEK293 MPD ctr inactive.
Screening C=CCN(c1ccc(F)cc1)S(=O)(=O)c1cc(C(=O)NC2CC2)ccc1Cl returned Pemphigus Ab inh inactive.
`CN(NS(=O)(=O)c1ccc(Br)cc1)c1nc(C(F)(F)F)nc2ccccc12` gave T cell HTS inactive, CHT PAM inactive, Pemphigus Ab inh inactive, CHT block -5.6, p-CIP stab down inactive, GPR7 antag inactive, CHT block conf inactive and HEK293 MPD ctr inactive.
`CCn1c(SCc2nc(-c3ccc(Cl)cc3)no2)nnc1-c1ccco1` gave T cell HTS inactive, CHT PAM inactive, Pemphigus Ab inh inactive, CHT block -12.8, p-CIP stab down inactive, GPR7 antag inactive, CHT block conf 3.1% and HEK293 MPD ctr inactive.
`CCc1nnc(NS(=O)(=O)c2ccc(NC(=O)c3cc(Cl)ccc3Cl)cc2)s1` gave T cell HTS inactive, CHT PAM inactive, Pemphigus Ab inh inactive, CHT block -6.1, p-CIP stab down inactive, GPR7 antag inactive, CHT block conf 30% and HEK293 MPD ctr inactive.
CC(C)c1ccc(C(C)NC(=O)C2CCCC2)cc1 (centres undefined) was read as T cell HTS inactive, CHT PAM inactive, Pemphigus Ab inh inactive, CHT block -5.3, p-CIP stab down inactive, GPR7 antag inactive, CHT block conf 66% and HEK293 MPD ctr inactive.
Screening Cc1cccc(C)c1NS(=O)(=O)c1ccc(NC(=O)c2ccc(Cl)c([N+](=O)[O-])c2)cc1 returned T cell HTS inactive, CHT PAM inactive, Pemphigus Ab inh inactive, CHT block inactive, p-CIP stab down inactive and GPR7 antag inactive.
`CCCn1cc(SCC(=O)Nc2nnc(C)s2)c2ccccc21` gave T cell HTS inactive, CHT PAM inactive, Pemphigus Ab inh inactive, CHT block inactive, p-CIP stab down inactive and GPR7 antag inactive.
Screening CCOC(=O)c1c(CSc2ccccc2)n(C)c2ccc(O)c(CN3CCN(C)CC3)c12 returned T cell HTS inactive, CHT PAM inactive, Pemphigus Ab inh inactive, CHT block -7.63, p-CIP stab down inactive, GPR7 antag inactive, CHT block conf 31.4% and HEK293 MPD ctr inactive.
Screening O=C(O)c1cccc(S(=O)(=O)NCCc2ccccc2)c1 returned T cell HTS inactive, CHT PAM inactive, Pemphigus Ab inh inactive, CHT block inactive, p-CIP stab down inactive and GPR7 antag inactive.
Screening CCc1ncc(C(O)c2ccc(Cl)cc2)n1Cc1ccccc1 (centres undefined) returned Pemphigus Ab inh inactive.
Screening Cc1ccc(N(CC(=O)NC(C)C)C(=O)CCC(=O)Nc2ccccn2)c(C)c1 returned Pemphigus Ab inh inactive.
COc1cccc(CNC(=O)c2ccc(F)c(S(=O)(=O)N3CCCCC3)c2)c1 was read as Pemphigus Ab inh inactive.
`CSc1ccccc1C(=O)NCCS(=O)(=O)N1CCN(c2ccc(F)cc2)CC1` gave T cell HTS inactive, CHT PAM inactive, Pemphigus Ab inh inactive, CHT block -5.3, CHT block conf 38% and HEK293 MPD ctr inactive.
CCOc1ccccc1C(=O)NCC(=O)N(C)CC(=O)Nc1ccc(N2CCOCC2)cc1 was read as Pemphigus Ab inh inactive.
`CC(C)C[C@H]1CNC(=O)C(=O)N1CC1CCN(CCc2ccc(-c3ccccc3)cc2)CC1` gave Pemphigus Ab inh inactive.
CCOC(=O)c1ccccc1N/C=C/C(=O)c1cccs1 was read as T cell HTS inactive, CHT PAM inactive, Pemphigus Ab inh inactive, CHT block -8.5, p-CIP stab down inactive, GPR7 antag inactive, CHT block conf 41% and HEK293 MPD ctr inactive.
`CC(Sc1ccc(S(=O)(=O)N2CCCCC2)cn1)C(N)=O` (centres undefined) gave Pemphigus Ab inh inactive.
Screening O=[N+]([O-])c1ccc(CSc2ccc(S(=O)(=O)N3CCOCC3)cn2)cc1 returned Pemphigus Ab inh inactive.
Screening O=C(O)C1(Nc2ccc(Cl)cc2)CCCC1 returned Pemphigus Ab inh inactive.
Screening COCCCNC(=O)CN(Cc1ccc(Cl)cc1)S(C)(=O)=O returned T cell HTS inactive, CHT PAM inactive, Pemphigus Ab inh inactive, CHT block inactive, p-CIP stab down inactive and GPR7 antag inactive.
